From ChEMBL document CHEMBL3632598, “Stereospecific inhibition of nitric oxide production in macrophage cells by flavanonols: Synthesis and the structure-activity relationship” (Bioorg Med Chem, 2015)
Structures can show the parent of a compound that is named as a salt.

Key:
RAW264.7 [1] = assay: Antiinflammatory activity in mouse RAW264.7 cells assessed as inhibition of LPS-induced nitric oxide production at 100 uM pre-incubated for 2 hrs before LPS stimulation for 16 hrs by Griess method; type: functional
In short: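 RAW 264.7 cells (1.6 × 10^6 cells/mL) in F-12 Ham medium with 10% FBS, glutamate and penicillin-streptomycin. Compounds were given as DMSO stock diluted 1:100 in medium, final 100 µM, and concentration was checked by UV absorbance. After 2 h at 37 °C, LPS was added to a final 100 ng/mL and cells were incubated 16 h. Aminoguanidine was the positive control; mean ± S.D., n = 3.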

[2] = Antioxidant activity assessed as DPPH radical scavenging activity after 30 mins by spectrophotometry; type: physicochemical
RAW264.7 [3] = assay: Cytotoxicity against mouse RAW264.7 cells assessed as cell viability at 100 uM pre-incubated for 2 hrs before LPS stimulation for 16 hrs followed by 4 hrs incubation by alamar blue assay; type: cell-based; details: raw264.7, 100 µM
In short: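 Viability was read on the RAW 264.7 cells left after supernatant removal in the LPS/NO assay (100 µM compound, 2 h pre-incubation, LPS 100 ng/mL for 16 h). AlamarBlue was added and plates were incubated 4 h at 37 °C. Absorbance was read at 570 nm (reference 655 nm).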

Row | Compound | inhibition at 100 µM (RAW264.7 [1]) [%] | EC50 [2] [µM] | Activity (RAW264.7 [3])
1 | O=C1c2c(O)cc(O)cc2O[C@@H](c2ccc(O)cc2)[C@@H]1O | < 10 | > 100 | –
2 | O=C1c2c(O)cc(O)cc2O[C@@H](c2ccc(O)c(O)c2)[C@@H]1O | < 10 | 12.6 | –
3 | O=C(O)c1cc(O)c(O)c(O)c1 | – | 10 | –
4 | O=C1c2c(O)cc(O)cc2O[C@@H](c2ccccc2)[C@@H]1O | < 10 | > 100 | –
5 | O=C1c2c(O)cc(O)cc2O[C@H](c2ccccc2O)[C@H]1O | 40 | > 100 | Non-toxic
6 | O=C1c2c(O)cc(O)cc2O[C@@H](c2ccccc2O)[C@@H]1O | < 15 | > 100 | Non-toxic
7 | O=C1c2c(O)cc(O)cc2O[C@H](c2cccc(O)c2)[C@H]1O | 35 | > 100 | Non-toxic
8 | O=C1c2c(O)cc(O)cc2O[C@@H](c2cccc(O)c2)[C@@H]1O | < 15 | > 100 | Non-toxic
9 | O=C1c2c(O)cc(O)cc2O[C@H](c2cccc(O)c2O)[C@H]1O | 70 | 12.5 | Non-toxic
10 | O=C1c2c(O)cc(O)cc2O[C@@H](c2cccc(O)c2O)[C@@H]1O | 45 | 13.2 | Non-toxic
11 | O=C1c2c(O)cc(O)cc2O[C@@H](c2ccc(O)cc2O)[C@@H]1O | < 10 | > 100 | –
12 | O=C1c2c(O)cc(O)cc2O[C@H](c2cc(O)ccc2O)[C@H]1O | 30 | 24.5 | Non-toxic
13 | O=C1c2c(O)cc(O)cc2O[C@@H](c2cc(O)ccc2O)[C@@H]1O | < 15 | 25.4 | Non-toxic
14 | O=C1c2c(O)cc(O)cc2O[C@H](c2cc(O)cc(O)c2)[C@H]1O | < 10 | > 100 | –
15 | O=C1c2c(O)cc(O)cc2O[C@@H](c2cc(O)cc(O)c2)[C@@H]1O | < 10 | > 100 | –
16 | COc1cccc([C@H]2Oc3cc(O)cc(O)c3C(=O)[C@@H]2O)c1 | < 10 | > 100 | –
17 | COc1cccc([C@@H]2Oc3cc(O)cc(O)c3C(=O)[C@H]2O)c1 | < 10 | > 100 | –
18 | COc1ccc([C@@H]2Oc3cc(O)cc(O)c3C(=O)[C@H]2O)cc1 | < 10 | > 100 | –

Row | Compound | inhibition at 100 µM (RAW264.7 [1]) [%] | EC50 [2] [µM] | Activity (RAW264.7 [3])
19 | COc1cccc([C@H]2Oc3cc(O)cc(O)c3C(=O)[C@@H]2O)c1OC | < 10 | > 100 | –
20 | COc1cccc([C@@H]2Oc3cc(O)cc(O)c3C(=O)[C@H]2O)c1OC | < 10 | > 100 | –
21 | COc1ccc([C@H]2Oc3cc(O)cc(O)c3C(=O)[C@@H]2O)c(OC)c1 | < 10 | > 100 | –
22 | COc1ccc([C@@H]2Oc3cc(O)cc(O)c3C(=O)[C@H]2O)c(OC)c1 | < 10 | > 100 | –
23 | COc1ccc(OC)c([C@H]2Oc3cc(O)cc(O)c3C(=O)[C@@H]2O)c1 | < 10 | > 100 | –
24 | COc1ccc(OC)c([C@@H]2Oc3cc(O)cc(O)c3C(=O)[C@H]2O)c1 | < 10 | > 100 | –
25 | COc1cc(OC)cc([C@H]2Oc3cc(O)cc(O)c3C(=O)[C@@H]2O)c1 | < 10 | > 100 | –
26 | COc1cc(OC)cc([C@@H]2Oc3cc(O)cc(O)c3C(=O)[C@H]2O)c1 | < 10 | > 100 | –
27 | COc1ccc([C@H]2Oc3cc(O)cc(O)c3C(=O)[C@@H]2O)cc1 | < 10 | > 100 | –
28 | COc1ccccc1C1Oc2cc(O)cc(O)c2C(=O)C1O (racemic) | < 10 | > 100 | –
29 | COc1cccc(OC)c1C1Oc2cc(O)cc(O)c2C(=O)C1O (racemic) | < 10 | > 100 | –
30 | COc1ccc(C2Oc3cc(O)cc(O)c3C(=O)C2O)cc1OC (racemic) | < 10 | > 100 | –
31 | O=C1c2c(O)cc(O)cc2O[C@H](c2ccc(O)c(O)c2)[C@H]1O [(+)-TAXIFOLIN] | < 10 | 13.9 | –
32 | O=C1c2c(O)cc(O)cc2O[C@H](c2ccc(O)cc2)[C@H]1O [DIHYDROKAEMPFEROL] | < 10 | > 100 | –
33 | O=C1c2c(O)cc(O)cc2O[C@H](c2ccc(O)cc2O)[C@H]1O [DIHYDROMORIN] | < 10 | > 100 | –
34 | N=C(N)NN [PIMAGEDINE HYDROCHLORIDE] | 72 | – | –
35 | O=C1c2c(O)cc(O)cc2O[C@H](c2ccccc2)[C@H]1O [PINOBAKSIN] | < 10 | > 100 | –
